According to ChEMBL document CHEMBL5303300, “EUbOPEN Chemogenomics Library - Multiplex” (2023):
“And” between values parts separate entries of the source, which are not always exact repeats. Equal entries are not always repeated.

Tested on: U2OS
Test: Multiplex assay against U2OS
Format: toxicity, cell-based
Conditions: human, number of replicates 2
Summary of the method: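 Per cents of healthy-nucleus cells form the tubulin, mitochondrial-mass and membrane-permeability phenotype values. Live cells were stained at seeding with Hoechst33342, BioTracker Green Microtubule Cytoskeleton Dye, MitoTracker Red and Annexin V Alexa Fluor 680. After compound addition they were imaged on a CQ1 microscope at 37°C and 5% CO2, and CellPathfinder machine-learning gating split them into Hoechst high-intensity objects or normal cells, normal cells into healthy, pyknosed or fragmented nuclei, and pyknosed cells into mitotic or apoptotic.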

[1] = 12 h, 1 µM, compound concentration 1 uM
[2] = 12 h, 10 µM, compound concentration 10 uM
[3] = 24 h, 1 µM, compound concentration 1 uM
[4] = 24 h, 10 µM, compound concentration 10 uM
[5] = 48 h, 1 µM, compound concentration 1 uM
[6] = 48 h, 10 µM, compound concentration 10 uM

CN(C)CCN(Cc1ccc(-c2ccc(CNCCc3ccccc3)cc2)cc1)C(=O)CCC1CCCC1.Cl.Cl
Population Apoptotic (%) [1]: 77% and 66% | Population Fragmented Nuclei (%) [1]: 17% and 9% | Population Healthy Nuclei (%) [1]: 55% and 78% | Population Hoechst High Intensity Objects (%) [1]: 0% | Population Membrane Permeable-Phenotype (%) [1]: 0% and 6% | Population Mitochondria Different-Phenotype (%) [1]: 36% and 27% | Population Mitotic Cells (%) [1]: 22% and 33% | Population Normal (%) [1]: 100% | Population Pyknosed Nuclei (%) [1]: 26% and 11% | Population Tubulin-Different-Phenotype (%) [1]: 42% and 43% | Population Apoptotic (%) [2]: 100% and 99% | Population Fragmented Nuclei (%) [2]: 7% and 5% | Population Healthy Nuclei (%) [2]: 11% and 13% | Population Hoechst High Intensity Objects (%) [2]: 0% and 2% | Population Membrane Permeable-Phenotype (%) [2]: 100% | Population Mitochondria Different-Phenotype (%) [2]: 100% and 88% | Population Mitotic Cells (%) [2]: 0% | Population Normal (%) [2]: 100% and 97% | Population Pyknosed Nuclei (%) [2]: 80% and 81% | Population Tubulin-Different-Phenotype (%) [2]: 100% and 88% | Population Apoptotic (%) [3]: 78% and 64% | Population Fragmented Nuclei (%) [3]: 10% and 23% | Population Healthy Nuclei (%) [3]: 73% and 44% | Population Hoechst High Intensity Objects (%) [3]: 0% | Population Membrane Permeable-Phenotype (%) [3]: 7% and 5% | Population Mitochondria Different-Phenotype (%) [3]: 39% and 57% | Population Mitotic Cells (%) [3]: 21% and 35% | Population Normal (%) [3]: 100% | Population Pyknosed Nuclei (%) [3]: 16% and 32% | Population Tubulin-Different-Phenotype (%) [3]: 44% and 36% | Population Apoptotic (%) [4]: 100% and 96% | Population Healthy Nuclei (%) [4]: 3% and 6% | Population Hoechst High Intensity Objects (%) [4]: 0% and 3% | Population Membrane Permeable-Phenotype (%) [4]: 100% | Population Mitochondria Different-Phenotype (%) [4]: 100% and 88% | Population Mitotic Cells (%) [4]: 0% and 3% | Population Normal (%) [4]: 100% and 96% | Population Pyknosed Nuclei (%) [4]: 76% and 87% | Population Tubulin-Different-Phenotype (%) [4]: 100% and 88% | Population Apoptotic (%) [5]: 80% and 83% | Population Fragmented Nuclei (%) [5]: 26% and 10% | Population Healthy Nuclei (%) [5]: 34% and 70% | Population Hoechst High Intensity Objects (%) [5]: 0% | Population Mitotic Cells (%) [5]: 20% and 16% | Population Normal (%) [5]: 100% | Population Pyknosed Nuclei (%) [5]: 40% and 18% | Population Tubulin-Different-Phenotype (%) [5]: 58% and 62% | Population Apoptotic (%) [6]: 93% and 97% | Population Fragmented Nuclei (%) [6]: 8% and 14% | Population Hoechst High Intensity Objects (%) [6]: 0% and 1% | Population Membrane Permeable-Phenotype (%) [6]: 100% | Population Mitochondria Different-Phenotype (%) [6]: 100% | Population Mitotic Cells (%) [6]: 6% and 2% | Population Normal (%) [6]: 100% and 98% | Population Pyknosed Nuclei (%) [6]: 66% and 80% | Population Tubulin-Different-Phenotype (%) [6]: 100%

COc1cc(OC)cc(C(=O)NNC(=O)Nc2cccc3ccccc23)c1
Population Apoptotic (%) [1]: 66% and 60% | Population Healthy Nuclei (%) [1]: 65% and 85% | Population Hoechst High Intensity Objects (%) [1]: 0% | Population Membrane Permeable-Phenotype (%) [1]: 7% and 3% | Population Mitochondria Different-Phenotype (%) [1]: 0% | Population Mitotic Cells (%) [1]: 33% and 39% | Population Normal (%) [1]: 100% | Population Pyknosed Nuclei (%) [1]: 15% and 11% | Population Tubulin-Different-Phenotype (%) [1]: 53% and 88% | Population Healthy Nuclei (%) [2]: 80% and 64% | Population Hoechst High Intensity Objects (%) [2]: 0% | Population Membrane Permeable-Phenotype (%) [2]: 0% and 5% | Population Mitochondria Different-Phenotype (%) [2]: 0% | Population Mitotic Cells (%) [2]: 57% and 90% | Population Normal (%) [2]: 100% | Population Pyknosed Nuclei (%) [2]: 15% and 19% | Population Tubulin-Different-Phenotype (%) [2]: 71% and 38% | Population Apoptotic (%) [3]: 51% and 100% | Population Fragmented Nuclei (%) [3]: 4% and 12% | Population Healthy Nuclei (%) [3]: 83% and 79% | Population Hoechst High Intensity Objects (%) [3]: 0% | Population Membrane Permeable-Phenotype (%) [3]: 2% and 0% | Population Mitochondria Different-Phenotype (%) [3]: 0% | Population Normal (%) [3]: 99% and 100% | Population Pyknosed Nuclei (%) [3]: 11% and 8% | Population Tubulin-Different-Phenotype (%) [3]: 89% and 36% | Population Apoptotic (%) [4]: 34% and 30% | Population Fragmented Nuclei (%) [4]: 5% and 6% | Population Healthy Nuclei (%) [4]: 83% and 73% | Population Hoechst High Intensity Objects (%) [4]: 0% | Population Membrane Permeable-Phenotype (%) [4]: 0% and 4% | Population Mitochondria Different-Phenotype (%) [4]: 0% and 4% | Population Mitotic Cells (%) [4]: 65% and 69% | Population Normal (%) [4]: 100% | Population Pyknosed Nuclei (%) [4]: 11% and 20% | Population Tubulin-Different-Phenotype (%) [4]: 81% and 50% | Population Apoptotic (%) [5]: 64% and 50% | Population Fragmented Nuclei (%) [5]: 3% and 6% | Population Healthy Nuclei (%) [5]: 88% and 85% | Population Hoechst High Intensity Objects (%) [5]: 0% | Population Membrane Permeable-Phenotype (%) [5]: 0% and 4% | Population Mitochondria Different-Phenotype (%) [5]: 0% and 4% | Population Mitotic Cells (%) [5]: 35% and 50% | Population Normal (%) [5]: 100% | Population Pyknosed Nuclei (%) [5]: 7% and 8% | Population Tubulin-Different-Phenotype (%) [5]: 92% and 47% | Population Apoptotic (%) [6]: 60% and 63% | Population Fragmented Nuclei (%) [6]: 5% and 2% | Population Healthy Nuclei (%) [6]: 68% and 90% | Population Hoechst High Intensity Objects (%) [6]: 2% and 0% | Population Membrane Permeable-Phenotype (%) [6]: 3% and 1% | Population Mitochondria Different-Phenotype (%) [6]: 4% and 0% | Population Mitotic Cells (%) [6]: 39% and 36% | Population Normal (%) [6]: 97% and 100% | Population Tubulin-Different-Phenotype (%) [6]: 52% and 84%

CS(=O)(=O)c1ccc(C(=O)Nc2cccc(COc3ccc(Br)cc3CN3CCC[C@H](O)C3)c2)c(Cl)c1.O=CO
Population Healthy Nuclei (%) [1]: 84% and 83% | Population Hoechst High Intensity Objects (%) [1]: 0% | Population Pyknosed Nuclei (%) [1]: 15% | Population Apoptotic (%) [2]: 66% and 52% | Population Healthy Nuclei (%) [2]: 69% and 75% | Population Hoechst High Intensity Objects (%) [2]: 0% | Population Pyknosed Nuclei (%) [2]: 15% and 18% | Population Healthy Nuclei (%) [3]: 74% and 83% | Population Hoechst High Intensity Objects (%) [3]: 0% | Population Apoptotic (%) [4]: 90% | Population Healthy Nuclei (%) [4]: 65% and 70% | Population Hoechst High Intensity Objects (%) [4]: 0% | Population Apoptotic (%) [5]: 77% and 76% | Population Healthy Nuclei (%) [5]: 53% and 83% | Population Hoechst High Intensity Objects (%) [5]: 0% | Population Pyknosed Nuclei (%) [5]: 19% | Population Apoptotic (%) [6]: 93% and 86% | Population Healthy Nuclei (%) [6]: 43% and 57% | Population Hoechst High Intensity Objects (%) [6]: 0% | Population Pyknosed Nuclei (%) [6]: 34% and 29%
